Experiment: Inhibition of GST-tagged mouse Mcl-1 (152 to 309 residues)/FITC-labelled Bim (unknown origin) protein protein interaction at 100 uM by fluorescence polarization method relative to control
Summary of the method: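 Single-point fluorescence polarization competition at 100 μM. GST-tagged mouse Mcl-1(152–309) (20 nM stock in PBS, 0.005% Tween 20) was mixed with the compound in PBS containing 25% DMSO and 0.005% Tween 20. FITC-Bim-BH3 (10 nM stock in PBS, 5% DMSO) was then added and shaken 3 min at room temperature. Polarization (mP) was read at ex 480/em 535 nm, and percent inhibition is relative to control.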

| Structure (SMILES) | inhibition [%] |
| --- | --- |
| COc1cc(OC)cc(C(=O)S)c1 | < 5 |
| O=C(S)c1ccno1 | < 5 |
| [N-]=[N+]=NS(=O)(=O)c1ccc2ccc(S(=O)(=O)NCCSc3ccccc3)cc2c1 | 14 |
| CC1(C)CCN(c2ccc(C(=O)S)cc2)CC1 | < 5 |
| [N-]=[N+]=NS(=O)(=O)c1ccc(CN2Cc3c(Cl)cccc3C(Sc3ccccc3)C2)cc1 (configuration not stated) | 25 |
| O=C(S)c1cccc([N+](=O)[O-])c1 | < 5 |
| COc1cc2c(cc1OC)C(O)N(CC(=O)O)CC2 (configuration not stated) | < 5 |
| O=C(S)c1ccc(OC(F)(F)F)cc1 | < 5 |

Results, then the compound that gave them:

| inhibition [%] | Structure (SMILES) |
| --- | --- |
| < 5 | Cc1nc(-c2ccccc2)sc1C(=O)S |
| < 5 | OC(=S)c1ccccc1 |
| < 5 | O=C(S)c1cccc2ccccc12 |
| < 5 | O=C(S)c1ccco1 |
